Ecoli WT expand = blocks growth of wild type E. coli BW25113; growth inhibition, % at 100 µM; AID 710; OD600 absorbance; actives 0.15% (n = 98,000);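 active means growth inhibition above about 50% at one test dose, limit read from the data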;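 further: growth measured after 20 h incubation at 37 °C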
tolC growth inh = E. coli tolC mutant growth inhibition. growth inhibition, % at 10 µM (by protocol). actives 2.2% (n = 65,000). E. coli BW25113 tolC mutant growth, OD615;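 active means growth inhibition at or above a cutoff equal to the mean over every tested compound plus 3 SD, cut at about 60% in these data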;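 further: growth measured after 20 h incubation at 37 °C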
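Assay system: tolC-deleted E. coli BW25113. Medium: kanamycin-containing LB broth (50 µg/mL). Dosing: 10 µM final, single dose. Timing: bacterial growth with compound for 20 h at 37 °C. Detection: A615 absorbance measurement. Read-out basis: growth inhibition in percent.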
PostGolgi yeast = growth inhibition of a yeast mutant, post-Golgi transport screen. post-Golgi transport phenotypic cell assay. inhibition, % at 10 µM. actives 0.9% (n = 98,000). AID 739;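 further: yeast cells grown in 1536-well plates; yeast grown about 18 h at 30C before absorbance read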
DAT uptake mod = modulates human dopamine transporter uptake under cocaine; LLC-PK1 hDAT cells, [14C]-dopamine uptake with cocaine IC80; actives deviate in either direction; B-score at 10 µM; actives 1.3% (n = 110,000); AID 449768;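 active means Z score or B-score, a plate-position-corrected score, falls beyond the plate's 99.7% confidence bounds, in either direction; inactive means both scores lie inside the 99.7% bounds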;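 further: scored against the spread of the other compound wells on the same plate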
D1 allo mod = allosteric modulators of human D1 dopamine receptor. P21728. HEK293 D1, CRE-luciferase, dopamine EC30 potentiation; actives deviate in either direction. B-score at 10 µM. actives 5.9% (n = 58,000). AID 641;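 active means luminescence count or its row- and column-corrected plate score outside the 99.7% band of the plate's sample wells, on either side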
Target sequence (P21728 whole entry, looked up): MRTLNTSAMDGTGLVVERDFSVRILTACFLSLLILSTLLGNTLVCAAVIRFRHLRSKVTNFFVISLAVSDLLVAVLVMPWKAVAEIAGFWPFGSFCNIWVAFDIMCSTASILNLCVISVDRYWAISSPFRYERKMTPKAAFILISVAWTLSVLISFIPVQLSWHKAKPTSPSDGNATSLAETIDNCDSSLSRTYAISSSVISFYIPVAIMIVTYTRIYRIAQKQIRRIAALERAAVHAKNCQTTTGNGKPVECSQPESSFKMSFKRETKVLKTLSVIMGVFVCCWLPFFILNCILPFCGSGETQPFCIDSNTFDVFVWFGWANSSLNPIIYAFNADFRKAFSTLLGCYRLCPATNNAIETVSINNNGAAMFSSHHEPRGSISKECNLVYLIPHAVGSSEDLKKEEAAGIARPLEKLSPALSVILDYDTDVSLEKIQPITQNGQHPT
PostGolgi ctrl = growth of the yeast control strain, post-Golgi counter-screen | efflux-deficient yeast background strain, growth absorbance A615, 16 h | inhibition, % at 10 µM | actives 5% (n = 98,000)
An asterisk follows results filed as active; · = no result given. Hits are enriched below; roughly 9.3% of the tested compounds scored in any of these assays. Unless noted, no stated cut-off is given here; in the data, active means inhibition above about 30%; inactive means the rest.

SMILES	Ecoli WT expand	tolC growth inh	PostGolgi yeast	DAT uptake mod	D1 allo mod	PostGolgi ctrl
CS(=O)(=O)N1c2ccccc2[C@]2(Br)C[C@H]3C(=O)N[C@@H](Cc4ccccc4)C(=O)N3[C@H]12	·	·	·	0.712	·	·
CN(C)C(CNS(=O)(=O)c1ccc(Br)cc1)c1cccnc1 (stereo not drawn)	1.0	-2.5	2.8	-8.89*	·	4.8
CC(C)(O)c1cn(-c2nonc2N)nn1	0.0	-32.2	-2.8	-0.67	0.738	8.1
CCn1c(=N)n(CC(=O)C23CC4CC(CC(C4)C2)C3)c2ccccc21	17.0	99.3*	1.9	0.997	-0.979	34.7*
COC(=O)c1ccc(N2CCC(c3cc(-c4ccc(OC)cc4)n[nH]3)CC2)c([N+](=O)[O-])c1	-13.0	·	7.7	0.933	·	27.1
COc1cc(S(=O)(=O)N2CCOCC2)ccc1NC(=O)COC(=O)C12CC3CC(CC(C3)C1)C2	-1.0	-6.8	-10.2	1.12	0.428	35.3*
Nc1nc(N2CCOCC2)nc(N(c2ccccc2)c2ccccc2)n1	-13.0	-4.0	-6.2	1.76	1.11	1.4
Clc1ccc(Cn2ncc3c(NCc4ccco4)ncnc32)c(Cl)c1	2.0	68.4*	6.2	0.157	-0.518	39.3*
CN1CCC(=O)N(CCSc2ccc(Br)cc2)CC1	·	·	·	0.0343	·	·
Cc1ccc2ccccc2c1COC(=O)c1nonc1N	-2.0	-7.3	-3.9	-0.605	-0.452	74.5*
Cc1ccccc1N=C1NC(=O)CC(c2ccccc2)S1 (stereo not drawn)	-6.0	·	8.2	0.354	·	13.2
CCOC(=O)c1c(C)n(C)c2cc(Br)c(C)cc12	0.0	·	-4.8	-0.00418	·	11.0
CN(CC(=O)Nc1ccc(C#N)cc1)Cc1ccc(Cl)cc1Cl	-7.0	·	-10.2	0.27	·	40.9*
Cc1noc(C)c1CSc1nc2ccccc2n1CCc1ccccc1	-6.0	32.6	7.6	0.381	2.02	20.9
COCCN1Cc2cccc(C(=O)Nc3ccc(S(=O)(=O)N4CCCCC4)cc3)c2C1=O	·	-26.6	·	·	6.76*	·
N#Cc1cc2c(nc1SCC(=O)Nc1sc3c(c1C#N)CCC3)CCCCCC2	-15.0	·	-2.7	2.65*	·	-0.7
CCCCN(CC)C(=O)Cn1c(=O)sc2ccccc21	1.0	·	13.1	0.388	·	6.8
O=C1[C@H]2[C@@H](C(=O)N1c1cccc3ccccc13)C1(C(=O)c3ccccc3C1=O)N1CCC[C@@H]21	-9.0	·	-5.2	-0.198	·	18.2
COc1cc(-c2cc(OC)c3c(C)oc(C)c3c(=O)c2)ccc1O	7.0	6.7	6.5	0.859	2.53	45.0*
CCCCN(Cc1ccccc1)S(=O)(=O)c1cc(Br)cc2c1N(C(C)=O)C(C)C2 (stereo not drawn)	-15.0	·	9.6	-0.0936	·	36.2*
C#Cc1ccc([C@H]2C=C(C(=O)NCc3ccccc3)O[C@@H](OCc3ccc(CO)cc3)C2)cc1	·	·	·	0.673	·	·
Clc1ccc(CON/C=N/c2ncnc3sccc23)c(Cl)c1	-19.0	·	-6.7	-1.08	·	16.6
COc1ccc(N=C2S/C(=C\c3ccc(N4CCOCC4)o3)C(=O)N2CCc2c[nH]c3ccccc23)cc1	-8.0	·	11.6	-0.423	·	31.8*
COc1ccc(CNc2nc(-c3cccnc3)nn2C(=O)c2cccs2)cc1	-24.0	47.8	-2.7	·	2.28	40.1*
O=c1[nH]c(N2CCN(c3ccccc3)CC2)nc2c1CCCC2	-5.0	·	4.2	1.21	·	6.7
SMILES	Ecoli WT expand	tolC growth inh	PostGolgi yeast	DAT uptake mod	D1 allo mod	PostGolgi ctrl
COc1ccc(C)cc1-n1nnnc1SCC1CCCO1 (stereo not drawn)	-10.0	·	-26.4	-0.0916	·	19.4
Cn1c(C(=O)Nc2ccc3c(c2)OCO3)cc2c(=O)n(C)c3ccccc3c21	3.0	-1.8	7.1	-0.474	2.48	12.2
COC(=O)c1cc(S(=O)(=O)n2nc(C)c(Br)c2C)c(Cl)cc1Cl	-6.0	·	4.7	·	·	-1.1
COc1ccc(CCN2C(=O)c3[nH]nc(-c4ccccc4O)c3C2c2cccc(O)c2)cc1OC (stereo not drawn)	11.0	50.0	6.8	2.71*	·	5.9
CCCCn1c(NC(=O)c2ccccc2Cl)c(C#N)c2nc3ccccc3nc21	-6.0	99.0*	33.4*	0.274	-0.74	18.5
Cc1cccc(Cn2c(C(=O)OC(C)C)cc3c2ccn3C)c1	1.0	·	-3.4	0.214	·	9.8
Cc1nn(-c2ccccc2)c(C)c1C(=O)Nc1nnc(-c2ccco2)o1	3.0	65.1*	2.3	1.17	0.741	-4.1
O=c1c2cnn(-c3ccccc3)c2nnn1Cc1ccccn1	1.0	3.0	-7.3	2.66*	·	23.3
CCC(CC)C(=O)NCCc1cc2ccc(OC)cc2[nH]c1=O	-6.0	-12.9	-2.5	·	-0.292	5.7
C=CCNC(=O)c1onc(CSc2ccc(C(C)C)cc2)c1C(=O)O	-13.0	·	-3.8	-0.683	·	33.1*
Cc1cccc2sc(NC(=O)C3c4ccccc4Oc4ccccc43)nc12	-14.0	·	53.0*	-0.499	·	57.6*
O=C(CCCOc1ccc(Cl)cc1Cl)Nc1cccnc1	23.0	·	69.0*	·	·	39.5*
C=CCNC(=O)c1ccc2c(c1)S(=O)(=O)c1ccccc1C2=O	·	·	·	0.118	·	·
Cc1ccc(N(C)C(=O)N2CCN(S(=O)(=O)c3ccc(C)cc3)CC2)cc1	-8.0	24.2	-4.8	1.13	-1.27	28.4
CCN1CCN(Cc2ccc(NC(=O)c3ccc(C)c(NC(=O)c4csc(-c5ccncc5)n4)c3)cc2C(F)(F)F)CC1	·	·	·	1.82*	·	·
COc1ccccc1NC(=O)NCCCl	·	·	·	-2.41*	·	·
CCOC(=O)c1oc2cc(O)c(CC)cc2c(=O)c1-c1ccc2c(c1)OCCO2	-4.0	27.0	-6.4	-1.7	-0.216	30.1*
Clc1ccc(CN2CCN(c3ncnc4scc(-c5cccs5)c34)CC2)cc1	-12.0	·	6.8	1.82	·	58.0*
CCCCN(CC)S(=O)(=O)c1ccc(C(=O)Nc2nnc(COC)o2)cc1	5.0	88.3*	2.5	0.51	0.0485	15.2
C=CCOc1c(Cl)cc(/C=N/O)cc1OC	7.0	10.3	0.3	0.434	2.09	11.4
CC(=O)c1c(C)nc2ccccn12	7.0	-17.8	10.5	·	-0.109	7.7
Cc1nc2ccc(S(=O)(=O)c3ccc4nc(C)[nH]c4c3)cc2[nH]1	8.0	·	6.7	0.00655	·	3.4
COc1cccc(-c2cc3nc(-c4ccccc4)cc(N4CCC5(CC4)OCCO5)n3n2)c1	-16.0	-4.3	0.5	1.52	-0.294	5.7
COC(=O)c1ccccc1NC(=O)C1CCCN(S(=O)(=O)c2ccccc2)C1 (stereo not drawn)	-10.0	32.2	-7.3	0.00113	-0.129	41.2*
Cc1cc(S(=O)(=O)Nc2ccc3ccccc3c2)c(C)s1	-8.0	·	-10.6	0.0693	·	78.2*
COc1ccc(C2C(C#N)=C(N)N(c3sc4c(c3C#N)CCCC4)C3=C2C(=O)CC(C)(C)C3)cc1 (stereo not drawn)	-5.0	·	-8.8	0.25	·	1.8
CC(C)CC(c1nnnn1C1CCCC1)N1CCN(c2ccccc2F)CC1 (stereo not drawn)	-2.0	35.2	72.3*	0.699	-1.03	86.9*
Cc1ccc2cc(CN(Cc3ccc(F)cc3)Cc3nnnn3C3CCCC3)c(=O)[nH]c2c1	-12.0	66.0*	1.4	0.898	0.00712	40.9*
CC1=[N+]([O-])C(C)(C)CC(C)(C)c2ccccc21	4.0	-23.2	5.3	-0.309	0.294	30.1*
CCC1CCCCN1C(=O)N[C@@H](Cc1ccccc1)C(=O)O (stereo partly drawn)	3.0	-6.3	14.3	0.0898	0.391	6.1

Source: PubChem BioAssay
